Reference: ChEMBL document CHEMBL1795208 (J Med Chem, 2011)

Tests used:
Assay type in all cases: functional, cell-based
[1] = test system: SK-BR-3; assay: Antiproliferative activity against human SKBR3 cells expressing HER2 after 72 hrs by MTS/PMS assay; settings: SK-BR-3, 72 h
Summary of the method: (§1)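 Cells kept in Advanced DMEM/F12 (1:1) with non-essential amino acids, 2 mM L-glutamine, penicillin, streptomycin and 10% FBS at 37 °C, 5% CO2. Seeded at 2000/well, attached overnight. Compound added in DMSO across a concentration range (1% DMSO final) for 72 h. Viable cells read by MTS/PMS and normalized to 1% DMSO controls (100%). IC50 taken from separate triplicate experiments.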

[2] = test system: MCF7; assay: Antiproliferative activity against human MCF7 cells expressing estrogen receptor after 72 hrs by MTS/PMS assay; settings: MCF7, 72 h; summary of the method: as §1
[3] = test system: B16-F10; assay: Antiproliferative activity against mouse B16F10 cells after 72 hrs by MTS/PMS assay; settings: B16-F10, 72 h; summary of the method: as §1
[4] = Antiproliferative activity against human androgen-dependent LNCaP-LN3 cells after 72 hrs by MTS/PMS assay; settings: LNCaP-LN3, 72 h; summary of the method: as §1
[5] = test system: SK-MEL-28; assay: Antiproliferative activity against human SK-MEL-28 cells after 72 hrs by MTS/PMS assay; settings: SK-MEL-28, 72 h; summary of the method: as §1
[6] = Antiproliferative activity against human MDA1986 cells after 72 hrs by MTS/PMS assay; settings: MDA1986, 72 h; summary of the method: as §1
[7] = Antiproliferative activity against human androgen-independent PC3MM2 cells after 72 hrs by MTS/PMS assay; settings: PC3MM2, 72 h; summary of the method: as §1
[8] = Antiproliferative activity against human JMAR cells after 72 hrs by MTS/PMS assay; summary of the method: as §1

Compound	IC50 [1] [µM]	IC50 [2] [µM]	IC50 [3] [µM]	IC50 [4] [µM]	IC50 [5] [µM]	IC50 [6] [µM]	IC50 [7] [µM]	IC50 [8] [µM]
CNCCOc1ccc2cc(NC(=O)c3ccc(OC)c(-c4cccc(OC)c4)c3)c(=O)oc2c1C	5.36	9.8	37.4	> 100	25.6	21.9	14	35.1
COc1cccc(-c2cc(C(=O)Nc3cc4cc(OC)c(OC5CN(C)C[C@@H](O)[C@H]5O)c(C)c4oc3=O)ccc2OC)c1 (some centres undefined)	2.77	2.01	2.81	4.69	5.73	12.8	4.17	24.5
COc1cccc(-c2cc(C(=O)Nc3cc4ccc(OC5C=CCN(C)C5)c(OC)c4oc3=O)ccc2OC)c1 (centres undefined)	3.42	1.65	6.47	0.36	1.48	2.36	0.98	1.94
COc1cccc(-c2cc(C(=O)Nc3cc4ccc(OC5CCCNC5)c(OC)c4oc3=O)ccc2OC)c1 (centres undefined)	2.61	3.29	0.64	12.7	14.7	12.8	10.4	12.7
COc1cccc(-c2cc(C(=O)Nc3cc4cc(OC)c(OC5C=CCN(C)C5)c(C)c4oc3=O)ccc2OC)c1 (centres undefined)	1.96	5.27	6.14	4.49	31.5	16.4	3.87	18.4
COc1cccc(-c2cc(C(=O)Nc3cc4ccc(O[C@@H]5C[C@H](O)CO5)c(C)c4oc3=O)ccc2OC)c1	> 100	> 100	9.37	4.96	12.4	18.8	26.8	6.19
COc1cccc(-c2cc(C(=O)Nc3cc4cc(OC)c(OC5C=CCN(C(C)=O)C5)c(C)c4oc3=O)ccc2OC)c1 (centres undefined)			21.4		27.6	25.1		35.1
COc1cccc(-c2cc(C(=O)Nc3cc4ccc(O[C@@H]5OCCC[C@H]5O)c(C)c4oc3=O)ccc2OC)c1	> 100	> 100	1.01	3.75	1.47	0.81	10.1	16.1
COc1cccc(-c2cc(C(=O)Nc3cc4ccc(O[C@@H]5OCC[C@H]5O)c(C)c4oc3=O)ccc2OC)c1	> 100	> 100	42.7		18.4	21.4		14.9
COc1cccc(-c2cc(C(=O)Nc3cc4ccc(O[C@@H]5OCCC[C@@H](O)[C@H]5O)c(C)c4oc3=O)ccc2OC)c1	2.38	> 100	> 50	> 100	18.5	22.9		7.4
COc1cccc(-c2cc(C(=O)Nc3cc4cc(OC)c(OC5CCCN(C(C)=O)C5)c(C)c4oc3=O)ccc2OC)c1 (centres undefined)			23.9		29.4	36.4		32.8
COc1cccc(-c2cc(C(=O)Nc3cc4ccc(OC5C=CCC(C)(C)C5)c(C)c4oc3=O)ccc2OC)c1 (centres undefined)			> 50		23.8	24.4		6.7
COc1cccc(-c2cc(C(=O)Nc3cc4ccc(O[C@@H]5OCC[C@@H](O)[C@H]5O)c(C)c4oc3=O)ccc2OC)c1	6.23	2.56	37.5	3.59	14.9	13.4		2.79
COc1cccc(-c2cc(C(=O)Nc3cc4cc(OC)c(OC(C)=O)c(C)c4oc3=O)ccc2OC)c1	5.72	1.5		1.05			1.69	
COc1cccc(-c2cc(C(=O)Nc3cc4ccc(OP(=O)(OC)OC)c(OC)c4oc3=O)ccc2OC)c1	18.1	> 100		6.58			11.5	
COc1cc2cc(NC(=O)c3cc4ccccc4[nH]3)c(=O)oc2c(C)c1OCCCN(C)C	0.57	0.56	2.03		1.35	1.81	2.58	2.65
COc1cccc(-c2cc(C(=O)Nc3cc4cc(OC)c(O[C@H]5C[C@H](O)CCO5)c(C)c4oc3=O)ccc2OC)c1	> 100	> 100		1.49			1.24	
COc1cccc(-c2cc(C(=O)Nc3cc4ccc(OC(=O)N(C)C)c(C)c4oc3=O)ccc2OC)c1	39.9	74.4		5.4			> 100	
COc1cccc(-c2cc(C(=O)Nc3cc4ccc(OCCCN(C)C)c(C)c4oc3=O)ccc2OC)c1	0.6	0.5		37.5			12.8	
COc1cccc(-c2cc(C(=O)Nc3cc4cc(OC)c(O[C@@H]5OC[C@@H](O)[C@H]5O)c(C)c4oc3=O)ccc2OC)c1	9.45	3.37		4.72			9.56	
COc1cccc(-c2cc(C(=O)Nc3cc4ccc(OC5CN(C)C[C@@H](O)[C@H]5O)c(C)c4oc3=O)ccc2OC)c1 (some centres undefined)	3.92	1.85		0.59			2.99	

Compound	IC50 [1] [µM]	IC50 [2] [µM]	IC50 [3] [µM]	IC50 [4] [µM]	IC50 [5] [µM]	IC50 [6] [µM]	IC50 [7] [µM]	IC50 [8] [µM]
COc1cccc(-c2cc(C(=O)Nc3cc4ccc(OC5C=CCN(C(C)=O)C5)c(C)c4oc3=O)ccc2OC)c1 (centres undefined)	> 50	> 50		0.9			3.73	
COc1cccc(-c2cc(C(=O)Nc3cc4ccc(O[C@H]5C[C@H](O)CCO5)c(C)c4oc3=O)ccc2OC)c1	> 100	> 100		3.11			> 100	
COc1cccc(-c2cc(C(=O)Nc3cc4ccc(OC(C)=O)c(OC)c4oc3=O)ccc2OC)c1	20.5	8.62		14.6			19.3	
COc1cccc(-c2cc(C(=O)Nc3cc4cc(OC)c(OP(=O)(OC)OC)c(C)c4oc3=O)ccc2OC)c1	26.5	24.2		1.36			31.3	
COc1cccc(-c2cc(C(=O)Nc3cc4ccc(OC5C=CCC(C)C5)c(C)c4oc3=O)ccc2OC)c1 (centres undefined)			> 50		20.6	21.8		24.9
COc1cccc(-c2cc(C(=O)Nc3cc4ccc(OS(C)(=O)=O)c(C)c4oc3=O)ccc2OC)c1	7.33	8.85		20			> 100	
COc1cccc(-c2cc(C(=O)Nc3cc4ccc(OC5CN(C(C)=O)C[C@@H](O)[C@H]5O)c(C)c4oc3=O)ccc2OC)c1 (some centres undefined)	10.8	9.18		0.71			2.22	
COc1cccc(-c2cc(C(=O)Nc3cc4ccc(O[C@H]5OCCC[C@H]5O)c(C)c4oc3=O)ccc2OC)c1	> 100	> 100	10.4	7.34	19.6	18.8		3.6
COc1c(OCCCN(C)C)ccc2cc(NC(=O)c3cc4ccccc4[nH]3)c(=O)oc12	1.5	1.41		4.71			8.95	
COc1cccc(-c2cc(C(=O)Nc3cc4cc(OC)c(OCCN(C)C)c(C)c4oc3=O)ccc2OC)c1	1.42	1.29		6.28			4.87	
COc1cccc(-c2cc(C(=O)Nc3cc4ccc(OC5OC(C)(C)[C@H](OC)[C@@H](O)[C@H]5O)c(OC)c4oc3=O)ccc2OC)c1 (some centres undefined)	13.9	9		0.11			1.44	
CNCCOc1ccc2cc(NC(=O)c3ccc(OC)c(-c4cccc(OC)c4)c3)c(=O)oc2c1OC	3.6	4.32		15.2			9.12	
COc1cccc(-c2cc(C(=O)Nc3cc4ccc(OCCN(C)C)c(OC)c4oc3=O)ccc2OC)c1	1.77	3.08		5.22			6.2	
COc1cccc(-c2cc(C(=O)Nc3cc4cc(OC)c(O[C@@H]5OCC[C@@H](O)[C@H]5O)c(C)c4oc3=O)ccc2OC)c1	7.18	9.5		12.8			24	
COc1cccc(-c2cc(C(=O)Nc3cc4ccc(O[C@@H]5OC[C@@H](O)[C@H]5O)c(C)c4oc3=O)ccc2OC)c1	12.5	37.2	4.55	3.65	5.74	1.94		12.6
COc1cccc(-c2cc(C(=O)Nc3cc4ccc(OC5C=CCCC5)c(C)c4oc3=O)ccc2OC)c1 (centres undefined)			> 50		18.6	22.4		7.5
COc1cccc(-c2cc(C(=O)Nc3cc4ccc(OS(=O)(=O)c5ccc(C)cc5)c(C)c4oc3=O)ccc2OC)c1	> 100	> 100		0.58			> 100	
COc1cccc(-c2cc(C(=O)Nc3cc4cc(OC)c(OC(=O)N(C)C)c(C)c4oc3=O)ccc2OC)c1	6.17	34.4		12.8			4.04	
COc1cccc(-c2cc(C(=O)Nc3cc4ccc(OC(N)=O)c(C)c4oc3=O)ccc2OC)c1	3.02	1.16		2.61			6.37	
COc1cccc(-c2cc(C(=O)Nc3cc4ccc(O)c(OC)c4oc3=O)ccc2OC)c1	> 100	5.32		6.18			> 100	
